PP5 inh = inhibitors of human protein phosphatase 5 (PP5); hit rate 0.18% among 320,000; P53041; inhibition, % at 6.7 µM; AID 1987; purified PP5c, OMFP substrate fluorescence;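 active = inhibition above the campaign's mean inhibition across all tested compounds plus 3 SD, cut at about 9.5% in these data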;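 note: 0% = DMSO only and 100% = 100 µM cantharidin control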
DNA FID counter = counter-screen for HCV NS3 helicase inhibitors: DNA intercalator displacement. DNA fluorescent intercalator displacement, fluorescence. inhibition, % at 7.9 µM. hit rate 0.17% among 290,000; in the data active = inhibition above about 37%;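 note: 0% = vehicle and 100% = reference compound; higher means more ethidium bromide displaced from hairpin DNA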
HCV NS3 hel inh = inhibitors of Hepatitis C virus NS3 helicase | inhibition, % at 10.9 µM | NS3 helicase DNA unwinding, Cy5 molecular beacon fluorescence | hit rate 0.56% among 290,000;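 active = inhibition above the mean of all tested compounds plus 3 SD, set per campaign, cut at about 35% in these data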;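 note: 0% = DMSO wells and 100% = thioflavine S control wells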
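Measured by: Cy5 fluorescence, 0 and 60 min reads / Assay system: NS3 helicase fragment of HCV / Control set: low DMSO, high thioflavine S at 110 µM / Times: 1 h reaction at 25 °C, ATP-initiated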
PP1 counter = counter-screen for PP5 inhibitors: inhibitors of human PP1-alpha; hit rate 0.9% among 320,000; P62136; inhibition, % at 6.7 µM; AID 2235; purified PP1alpha, OMFP fluorescence;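 active = inhibition above the mean inhibition of all tested compounds plus 3 SD, computed separately for each screening campaign, cut at about 15% in these data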
Target sequence (P62136 whole entry, looked up): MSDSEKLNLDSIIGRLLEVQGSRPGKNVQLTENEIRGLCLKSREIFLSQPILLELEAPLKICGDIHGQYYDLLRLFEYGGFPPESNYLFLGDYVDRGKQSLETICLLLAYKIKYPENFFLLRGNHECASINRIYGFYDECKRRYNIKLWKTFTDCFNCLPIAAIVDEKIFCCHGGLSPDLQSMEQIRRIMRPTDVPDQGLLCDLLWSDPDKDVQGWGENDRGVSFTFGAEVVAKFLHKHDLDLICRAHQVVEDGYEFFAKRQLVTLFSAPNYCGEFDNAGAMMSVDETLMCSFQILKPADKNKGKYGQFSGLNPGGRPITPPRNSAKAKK
HIF activator = HIF pathway transcriptional activation; U2OS HRE-luciferase reporter, luminescence; normalized: DMSO 0%, desferrioxamine 100%; activation, % at 7.5 µM (by protocol); hit rate 0.32% among 300,000;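 active = mean activation of at least 10% of the iron chelator positive control signal, with at least half of replicates also reaching 10%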
* hit, by the source's call; x = no result shown. The list is not random: actives were taken first. Their share in the collection is about 1.9%.

SMILES | PP5 inh | DNA FID counter | HCV NS3 hel inh | PP1 counter | HIF activator
COc1ccc(-c2oc3c(OC)c(OC)c(OC)c(O)c3c(=O)c2OC)cc1OC | 2 | -16 | 10 | -2 | -1
N#Cc1cc(Oc2cccc3cccnc23)c(-n2nnc3ccccc32)cc1C#N | 6 | -6 | 27 | 16* | -2
O=C(COC(=O)c1ccccc1Cc1ccccc1)Nc1ccc(SC(F)F)cc1 | 5 | -1 | 9 | 16* | 4
O=C(NCCN1CCOCC1)c1sc2cc(Cl)ccc2c1Cl | 1 | -12 | 0 | 3 | 1
CCOC(=O)c1c(CN(C)C)n(C)c2c(O)c(N=NC(N)=O)c3ccc(Br)cc3c12 | 9 | 24 | -100 | 17* | -1
CC(C)CC(=O)Nc1nnc(S(=O)(=O)Nc2ccccc2)s1 | -1 | -4 | 7 | 0 | -4
Cc1cc(N2C(=O)C(O)=C(C(=O)c3cc4ccccc4o3)C2c2cccc(Cl)c2)no1 (stereo not given) | -1 | 0 | 19 | 27* | 0
CCCN(Cc1nnc(-c2ccccc2Cl)o1)C(=O)c1oc2ccccc2c1C | 0 | x | x | 5 | 0
Cc1nnc(NC(=O)CSc2nnc(CC(=O)Nc3ccccc3C)n2C)s1 | 0 | -11 | 7 | -3 | -1
Oc1ccccc1Cc1c(O)ccc2ccccc12 | 4 | x | x | -1 | 0
Cc1ccc(S(=O)(=O)NCCOc2cc(C)ccc2C)cc1 | 4 | -32 | 1 | 1 | 0
Oc1ccc2ccccc2c1/C=N/Nc1nnc(-c2ncc[nH]2)c2ccccc12 | 1 | -1 | -18 | 14 | 82*
Cc1nc2c(C(=O)NCCc3ccccc3Cl)c[nH]n2c(=O)c1Cl | 3 | -14 | -24 | 17* | 0
Cc1ccc(S(=O)(=O)/N=C2\C=C(Nc3cccc(C(=O)O)c3)C(=O)c3ccccc32)cc1 | 9 | 4 | -11 | 6 | 2
O=C(O)c1cccc2c(-c3ccccc3)c(-c3ccccc3)[nH]c12 | 2 | -6 | -51 | 15* | 0
Cc1c(NC(=O)COC(=O)c2c3c(nc4ccccc24)CCCC3)c(=O)n(-c2ccccc2)n1C | -2 | -8 | 6 | -2 | -1
COc1ccccc1CCNC(=O)c1cccc(S(=O)(=O)NCc2ccccc2)c1 | 2 | x | x | 0 | -2
COc1ccc(C(=O)NCCS(=O)(=O)N(C)C2CCCCC2)cc1 | 1 | x | x | -1 | 1
COc1ccc(C2C(C(=O)c3ccc(C)o3)=C(O)C(=O)N2Cc2ccco2)cc1OC (stereo not given) | 1 | -21 | 14 | 1 | 0
CC(=O)c1ccc(C(=O)N2CCCC(Nc3ccc(C(C)C)cc3)C2)s1 (stereo not given) | -2 | -33 | -9 | 2 | 13*
C1CCC2(CC1)C1=C(CCCC1)Nc1nnnn12 | 2 | -4 | 9 | 4 | 126*
O=C(O)c1cc(O)c2c(c1)[C@@H]([C@H]1c3cc(C(=O)O)cc(O)c3C(=O)c3c(O[C@@H]4O[C@H](CO)[C@@H](O)[C@H](O)[C@H]4O)cccc31)c1cccc(OC3O[C@H](CO)[C@@H](O)[C@H](O)[C@H]3O)c1C2=O (stereo not given in full) | 9.8* | x | x | 87* | -1
CCOC(=O)c1cccc(NC(=O)/C(=C\c2ccccc2)NC(=O)c2ccccc2Cl)c1 | 2 | -18 | 11 | 17* | 0
Cc1ccc(-c2cc(C(=O)N/N=C/C=C/c3ccccc3)n[nH]2)s1 | 8 | -7 | -25 | 15* | 1
COC(=O)C1=C(CN2CCc3ccccc32)NC(=O)NC1c1cc(C)ccc1C (stereo not given) | 1 | -21 | -3 | 15* | 0
SMILES | PP5 inh | DNA FID counter | HCV NS3 hel inh | PP1 counter | HIF activator
C#CCOCCOCCOCCNc1nc(N2CCN(C(=O)CCCCCCCCCCNC(=O)[C@H]([C@@H](C)CC)n3cc(CCCCN=C(N)N)nn3)CC2)nc(N2CCN(C(=O)CCCCCCCCCCNC(=O)[C@H]([C@@H](C)CC)n3cc(CCCCN=C(N)N)nn3)CC2)n1 | 9 | x | x | 74* | x
CC(C)N1CCN(Cc2ccc(-c3ccccc3Cl)o2)CC1CCO (stereo not given) | 2 | 8 | 8 | -2 | 0
COc1ccc(-c2nc(CS(=O)(=O)CC(=O)NC3CCC(C)CC3)c(C)o2)cc1 (stereo not given) | 1 | -54 | -9 | -1 | 0
CC1CC(C)CN(CC(=O)NC(c2ccccc2)c2ccccc2)C1 (stereo not given) | 0 | 37* | -21 | 2 | -1
COc1ccc(CCNC(=O)c2cc3c(=O)n4cccc(C)c4nc3n(CCCN3CCOCC3)c2=N)cc1 | -1 | 54* | -19 | -7 | 0
Cc1cc(OCC(=O)NCc2ccccn2)c2c(C)c(Cc3ccccc3)c(=O)oc2c1 | 5 | -30 | -22 | 6 | 0
CSc1ccc(S(=O)(=O)NC2CC2)cc1 | -2 | -3 | -2 | -5 | -3
Cc1cccc(C(=O)Nc2nnc(S(=O)(=O)N(C)Cc3ccco3)s2)c1 | 1 | -13 | 9 | 1 | 1
COc1cc2nc(=S)n(CCCN3CCOCC3)c(N)c2cc1OC | x | 45* | 11 | x | x
CCOc1ccccc1NC(C)C(=O)NC(=O)NC1CCCCC1 (stereo not given) | -1 | x | x | -3 | x
CC(C)CC1Nc2ncnc(N3CCN(c4ccccn4)CC3)c2N(Cc2ccc(Br)cc2)C1=O (stereo not given) | 2 | x | x | 17* | 0
COc1ccccc1N1CCN(C(=O)c2ccc3nc(-c4ccco4)c(-c4ccco4)nc3c2)CC1 | 6 | -28 | 29 | 4 | -1
Oc1c(CN2CCOCC2)cc(COCc2ccccc2)c2cccnc12 | 1 | -3 | 5 | 16* | 53*
CN(CC(=O)Nc1ccc(F)cc1)C(=O)COC(=O)c1cc(S(=O)(=O)N(C)C)ccc1N1CCCC1 | 2 | x | x | -2 | 1
CCN(CC)CCn1c(=N)n(CC(O)COc2ccccc2)c2ccccc21 (stereo not given) | 3 | 37* | 5 | 0 | 0
Cc1cc(/C=N/n2cnnc2)c(C)n1-c1ccc(OCc2ccccc2F)cc1 | 6 | -18 | 1 | 9 | 1
CC1(C)Cc2c(C#N)c(SCCC#N)nc(N3CCOCC3)c2CO1 | x | -27 | 7 | x | 35*
COC(=O)CCC(=O)OC1(C)C(=O)C=C2C=C(C3CC3)N(C(CO)CO)C=C2C1=O (stereo not given) | 4 | x | x | 8 | 0
Cc1ccc(C(=O)C2=C(O)C(=O)N(Cc3cccnc3)C2c2ccc(Cl)cc2)o1 (stereo not given) | 2 | -42 | 24 | 16* | 0
CCC(C)[C@H](NC(=O)N1CCC(C)CC1)C(=O)OC (stereo not given in full) | -1 | -7 | 1 | 2 | 0
C[C@H](NC(=O)[C@H](Cc1ccccc1)n1c(=O)[nH]c2ccccc2c1=O)C(=O)N1CCC(C(=O)O)CC1 | 1 | -41 | 0 | -7 | 0
COc1ccc(C(=O)/C=C/C(=O)N(CC(=O)NC2CCCCC2)CC2CCCO2)c(O)c1 (stereo not given) | -2 | -22 | 4 | -4 | 16*
O=C(CCN1CCN(c2ccccc2)CC1)N/N=C/c1ccccc1O | -1 | -4 | -5 | -1 | 17*
CCC(C)(C)c1ccc(OCCCC[n+]2cccc(C)c2)c(C(C)(C)CC)c1 | x | 21 | -68 | x | 0

Screening results from PubChem.
